These results are taken from ChEMBL document CHEMBL1255391, “Rates and mechanisms of resistance development in Mycobacterium tuberculosis to a novel diarylquinoline ATP synthase inhibitor” (2010).

Broadly, the MIC is the smallest concentration in the dilution series that meets the test's criterion for growth inhibition.

Holding throughout (assay type): functional
Assay [1] deals with Mycobacterium tuberculosis. Description: Antimicrobial activity against drug-susceptible Mycobacterium tuberculosis Mycobacterium tuberculosis H37Rv expressing wild type atpE and F0 operon selected after 10 times MIC drug exposure. The method, boiled down:
(§1)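 Each resistant mutant clone (one colony picked per independent fluctuation culture selected on drug agar) is suspended in PBS, sonicated and applied by 96-pin replicator. Nonselective and rifampin control plates are included. Plates are read after 4 weeks; MIC is the lowest concentration with no visible growth.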

Assay [2] deals with Mycobacterium tuberculosis. Put plainly: Antimicrobial activity against drug-susceptible Mycobacterium tuberculosis H37Rv expressing wild type atpE selected after 10 times MIC drug exposure. The method, boiled down:
as §1

Assay [3] concerns Mycobacterium tuberculosis. Description: Antimicrobial activity against drug-susceptible Mycobacterium tuberculosis isolate 4 expressing wild type atpE and F0 operon selected after 10 times MIC drug exposure. The method, boiled down:
as §1

Assay [4] deals with Mycobacterium tuberculosis. Description: Antimicrobial activity against drug-susceptible Mycobacterium tuberculosis isolate 4 expressing wild type atpE selected after 10 times MIC drug exposure. The method, boiled down: as §1
Assay [5] concerns Mycobacterium tuberculosis. Description: Antimicrobial activity against drug-susceptible Mycobacterium tuberculosis isolate 6 expressing wild type atpE selected after 10 times MIC drug exposure. In short, it runs like this:
as §1

The subject of assay [6] is Mycobacterium tuberculosis. Description: Antimicrobial activity against drug-susceptible Mycobacterium tuberculosis isolate 6 expressing wild type atpE selected after 30 times MIC drug exposure. In short, it runs like this: as §1
Assay [7] concerns Mycobacterium tuberculosis. Description: Antimicrobial activity against drug-susceptible Mycobacterium tuberculosis H37Rv expressing wild type atpE selected after 30 times MIC drug exposure. In short, it runs like this:
as §1

Assay [8] deals with Mycobacterium tuberculosis. Description: Antimicrobial activity against drug-susceptible Mycobacterium tuberculosis H37Rv.

In brackets after ≈: the same amount, converted by molar mass.

For `COc1nc2ccc(Br)cc2cc1[C@@H](c1ccccc1)[C@@](O)(CCN(C)C)c1cccc2ccccc12` [BEDAQUILINE], the MIC was 0.48 µg/mL (≈ 0.864 µM) in assay [1]; 0.48 µg/mL (≈ 0.864 µM) in assay [2]; 0.3 µg/mL (≈ 0.54 µM) in assay [3]; 0.12 µg/mL (≈ 0.216 µM) in assay [4]; 0.24 µg/mL (≈ 0.432 µM) in assay [5]; 0.12 µg/mL (≈ 0.216 µM) in assay [6]. Moreover, the MIC in assay [7] came to 0.24 µg/mL (≈ 0.432 µM); in assay [8], 0.03 µg/mL (≈ 0.054 µM).
